Converted amounts (≈) assume the structure as drawn. The source made the active and inactive calls. The rule behind the calls is not given here.
Tests used:
Escherichia coli [1] = test: Antibacterial activity against Escherichia coli JM109 by microdilution method; format: functional
Procedure, shortened: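 Microdilution β-lactam susceptibility in E. coli JM109, the host strain for recombinant plasmids such as the pHSG396-based blaKHM-1 clone.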

Escherichia coli [2] = test: Antibacterial activity against Escherichia coli K-12 W1895 transconjugant harboring pCF243 by microdilution method; format: functional
Escherichia coli [3] = test: Antibacterial activity against Escherichia coli JM109 harboring recombinant pKHM-1 by microdilution method; format: functional
Escherichia coli [4] = test: Antibacterial activity against Escherichia coli K-12 W1895 by microdilution method; format: functional
Procedure, shortened: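 Microdilution β-lactam MICs in E. coli K-12 W1895, the conjugation recipient. Transconjugants carrying the natural blaKHM-1 plasmid were selected on Penassay agar with rifampin (200 μg/ml) and moxalactam (16 μg/ml).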

Escherichia coli [5] = test: Ratio of Kcat to Km for Escherichia coli JM109 harboring recombinant pKHM-1 Beta-lactamase KHM-1 assessed as compound hydrolysis by UV-visible spectrophotometry
Procedure, shortened: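 KHM-1 was purified from E. coli JM109(pKHM-1) on HiTrap Q and Superdex 200 columns, with fractions tracked by 100 μM nitrocefin hydrolysis. Protein was measured by BCA. Hydrolysis was followed spectrophotometrically in 50 mM phosphate pH 7.0 at 25°C under initial-rate conditions. Km and kcat came from Lineweaver-Burk plots as means of three independent experiments, and kcat/Km was calculated from them.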

Escherichia coli [6] = settings: JM109
Citrobacter freundii [7] = test: Antibacterial activity against Citrobacter freundii KHM243 clinical isolate by microdilution method; format: functional
Escherichia coli [8] = test: Antibacterial activity against Escherichia coli JM109 by microdilution method in presence of Sulbactam; format: functional
Procedure, shortened: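 Microdilution β-lactam susceptibility in E. coli JM109, the host for recombinant plasmids including the pHSG396 construct carrying blaKHM-1. Sulbactam was paired with ampicillin at a fixed 2:1 ampicillin-to-sulbactam ratio.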

Citrobacter freundii [9] = test: Antibacterial activity against Citrobacter freundii KHM243 clinical isolate by microdilution method in presence of Sulbactam; format: functional
Procedure, shortened: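 Broth microdilution susceptibility of C. freundii KHM243, a urinary isolate from a catheter-associated UTI patient (1997). Ampicillin was tested with sulbactam at a fixed ampicillin:sulbactam ratio of 2:1.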

Escherichia coli [10] = test: Antibacterial activity against Escherichia coli K-12 W1895 transconjugant harboring pCF243 by microdilution method in presence of Sulbactam; format: functional
Procedure, shortened: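 Broth microdilution MIC of ampicillin-sulbactam, combined at a 2:1 ampicillin:sulbactam ratio. The host is an E. coli K-12 W1895 transconjugant carrying the natural blaKHM-1 plasmid pCF243 from C. freundii KHM243, selected on Penassay broth agar with rifampin (200 μg/ml) and moxalactam.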

Escherichia coli [11] = test: Antibacterial activity against Escherichia coli K-12 W1895 by microdilution method in presence of Sulbactam; format: functional
Procedure, shortened: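 β-Lactam susceptibility was measured by microdilution. Ampicillin was tested combined with sulbactam at a fixed 2:1 ampicillin:sulbactam ratio. The E. coli K-12 W1895 strain served as the recipient strain in the conjugation experiments.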

Escherichia coli [12] = test: Antibacterial activity against Escherichia coli JM109 harboring recombinant pKHM-1 by microdilution method in presence of Sulbactam; format: functional
Procedure, shortened: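 Broth microdilution MIC of ampicillin-sulbactam, combined at a 2:1 ampicillin:sulbactam ratio. The host is E. coli JM109 carrying pKHM-1, a recombinant pHSG396 clone of an EcoRI fragment of pCF243 bearing blaKHM-1, selected on agar with moxalactam (1 μg/ml).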

Escherichia coli [13] = settings: JM109; remark: listed apart in the source
Escherichia coli [14] = test: Antibacterial activity against Escherichia coli JM109 by microdilution method in presence of clavulanic acid; format: functional
Procedure, shortened: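 Broth microdilution susceptibility of E. coli JM109, the host strain for pHSG396-based recombinant plasmids. Ticarcillin was tested with clavulanic acid at a fixed ticarcillin:clavulanic acid ratio of 15:1.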

Citrobacter freundii [15] = test: Antibacterial activity against Citrobacter freundii KHM243 clinical isolate by microdilution method in presence of clavulanic acid; format: functional
Procedure, shortened: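 Broth microdilution MICs of β-lactams against the C. freundii KHM243 urinary isolate. Clavulanic acid was combined with ticarcillin at a fixed 15:1 ticarcillin-to-clavulanate ratio.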

Escherichia coli [16] = test: Antibacterial activity against Escherichia coli K-12 W1895 by microdilution method in presence of clavulanic acid; format: functional
Procedure, shortened: (§1)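 Broth microdilution MICs of β-lactams. Clavulanic acid was tested combined with ticarcillin at a fixed 15:1 ticarcillin:clavulanic acid ratio.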

Escherichia coli [17] = test: Antibacterial activity against Escherichia coli JM109 harboring recombinant pKHM-1 by microdilution method in presence of clavulanic acid; format: functional; procedure, shortened: as §1
Escherichia coli [18] = test: Antibacterial activity against Escherichia coli K-12 W1895 transconjugant harboring pCF243 by microdilution method in presence of clavulanic acid; format: functional; procedure, shortened: as §1

| Compound | MIC (Escherichia coli [1]) [µg/mL] | MIC (Escherichia coli [2]) [µg/mL] | MIC (Escherichia coli [3]) [µg/mL] | MIC (Escherichia coli [4]) [µg/mL] | kcat/Km (Escherichia coli [5]) | Km (Escherichia coli [6]) [µM] | kcat (Escherichia coli [6]) [s⁻¹] | MIC (Citrobacter freundii [7]) [µg/mL] | other results |
| --- | --- | --- | --- | --- | --- | --- | --- | --- | --- |
| CO/N=C(\C(=O)N[C@@H]1C(=O)N2C(C(=O)[O-])=C(C[N+]3(C)CCCC3)CS[C@H]12)c1csc(N)n1 | 0.004 (≈ 0.00832 µM) | > 512 | 64 | 0.002 (≈ 0.00416 µM) | – | – | – | – | – |
| CC1(C)S[C@@H]2[C@H](NC(=O)Cc3ccccc3)C(=O)N2[C@H]1C(=O)O | – | – | – | – | 1.7 ×10⁴ /M/s | 1340 | 23 | – | – |
| CC1(C)S[C@@H]2[C@H](NC(=O)[C@H](N)c3ccccc3)C(=O)N2[C@H]1C(=O)O [AMPICILLIN] | 1 (≈ 2.86 µM) | 64 (≈ 183 µM) | 16 | 8 (≈ 22.9 µM) | 1.9 ×10⁴ /M/s | 978 | 19 | 256 (≈ 733 µM) | MIC (Escherichia coli [8]): 0.5 µg/mL; MIC (Citrobacter freundii [9]): 64 µg/mL; MIC (Escherichia coli [10]): 64 µg/mL; MIC (Escherichia coli [11]): 1 µg/mL; MIC (Escherichia coli [12]): 16 µg/mL |
| C[C@H]1[C@H](NC(=O)/C(=N\OC(C)(C)C(=O)O)c2csc(N)n2)C(=O)N1S(=O)(=O)O [AZTREONAM] | – | 0.063 (≈ 0.145 µM) | 0.063 | 0.031 (≈ 0.0712 µM) | – | – | – | – | Km (Escherichia coli [13]): inactive; kcat (Escherichia coli [13]): inactive |
| NC(=O)OC[C@@H]1[C@H](NC(=O)/C(=N\OCC(=O)O)c2csc(N)n2)C(=O)N1S(=O)(=O)O [CARUMONAM] | 0.031 (≈ 0.0665 µM) | 0.125 (≈ 0.268 µM) | 0.063 | 0.031 (≈ 0.0665 µM) | – | – | – | 0.25 (≈ 0.536 µM) | – |
| CCN1CCN(C(=O)N[C@@H](C(=O)N[C@]2(OC)C(=O)N3C(C(=O)O)=C(CSc4nnnn4C)CS[C@@H]32)[C@H](C)O)C(=O)C1=O [CEFBUPERAZONE] | 0.031 (≈ 0.0494 µM) | 256 (≈ 408 µM) | 512 | 0.063 (≈ 0.1 µM) | – | – | – | 128 (≈ 204 µM) | – |
| CO[C@@]1(NC(=O)CSCC#N)C(=O)N2C(C(=O)O)=C(CSc3nnnn3C)CS[C@@H]21 [CEFMETAZOLE] | 0.25 (≈ 0.53 µM) | 512 (≈ 1090 µM) | > 512 | 0.5 (≈ 1.06 µM) | – | – | – | 512 (≈ 1090 µM) | – |
| CO[C@@]1(NC(=O)CSC[C@@H](N)C(=O)O)C(=O)N2C(C(=O)O)=C(CSc3nnnn3C)CS[C@@H]21 [CEFMINOX] | 0.25 (≈ 0.481 µM) | > 512 | 512 | 0.125 (≈ 0.241 µM) | – | – | – | 512 (≈ 985 µM) | – |
| CO/N=C(\C(=O)N[C@@H]1C(=O)N2C(C(=O)O)=C(COC(C)=O)CS[C@H]12)c1csc(N)n1 [CEFOTAXIME] | 0.004 (≈ 0.00878 µM) | > 512 | 128 | 0.008 (≈ 0.0176 µM) | – | 13 | 2180 | 64 (≈ 141 µM) | – |
| CO[C@@]1(NC(=O)C2SC(=C(C(N)=O)C(=O)O)S2)C(=O)N2C(C(=O)O)=C(CSc3nnnn3C)CS[C@@H]21 (stereo partly specified) [CEFOTETAN] | 0.031 (≈ 0.0539 µM) | 512 (≈ 889 µM) | > 512 | 0.125 (≈ 0.217 µM) | – | – | – | 128 (≈ 222 µM) | – |
| CO[C@@]1(NC(=O)Cc2cccs2)C(=O)N2C(C(=O)O)=C(COC(N)=O)CS[C@@H]21 [CEFOXITIN] | 8 (≈ 18.7 µM) | > 512 | > 512 | 8 (≈ 18.7 µM) | 1.4 ×10⁷ /M/s | 81 | 1180 | 512 (≈ 1200 µM) | – |
| CO/N=C(\C(=O)N[C@@H]1C(=O)N2C(C(=O)[O-])=C(C[n+]3ccn4ncccc43)CS[C@H]12)c1nsc(N)n1 [CEFOZOPRAN] | 0.008 (≈ 0.0155 µM) | 256 (≈ 497 µM) | 64 | 0.016 (≈ 0.031 µM) | – | – | – | 16 (≈ 31 µM) | – |
| CC(C)(O/N=C(\C(=O)N[C@@H]1C(=O)N2C(C(=O)[O-])=C(C[n+]3ccccc3)CS[C@H]12)c1csc(N)n1)C(=O)O [CEFTAZIDIME] | 0.063 (≈ 0.115 µM) | > 512 | > 512 | 0.125 (≈ 0.229 µM) | 1.5 ×10⁷ /M/s | 8 | 118 | > 512 | – |
| CO/N=C(\C(=O)N[C@@H]1C(=O)N2C(C(=O)O)=C(COC(N)=O)CS[C@H]12)c1ccco1 [CEFUROXIME] | 8 (≈ 18.9 µM) | > 512 | > 512 | 2 (≈ 4.71 µM) | – | – | – | > 512 | – |
| O=C(Cc1cccs1)N[C@@H]1C(=O)N2C(C(=O)[O-])=C(C[n+]3ccccc3)CS[C@H]12 [CEPHALORIDINE] | 1 (≈ 2.41 µM) | 128 (≈ 308 µM) | 64 | 2 (≈ 4.81 µM) | 1.6 ×10⁸ /M/s | 4.4 | 686 | 512 (≈ 1230 µM) | – |
| CO[C@@]1(NC(=O)CSC(F)F)C(=O)N2C(C(=O)O)=C(CSc3nnnn3CCO)CO[C@@H]21 [FLOMOXEF] | 0.031 (≈ 0.0624 µM) | 256 (≈ 516 µM) | 128 | 0.031 (≈ 0.0624 µM) | – | – | – | 64 (≈ 129 µM) | – |
| C[C@@H](O)[C@H]1C(=O)N2C(C(=O)O)=C(SCCNC=N)C[C@H]12 [IMIPENEM ANHYDROUS] | – | 4 (≈ 13.4 µM) | – | 0.063 (≈ 0.21 µM) | 5.6 ×10⁴ /M/s | – | – | 2 (≈ 6.68 µM) | – |
| C[C@@H](O)[C@H]1C(=O)N2C(C(=O)O)=C(S[C@@H]3CN[C@H](C(=O)N(C)C)C3)[C@H](C)[C@H]12 [MEROPENEM] | 0.004 (≈ 0.0104 µM) | 4 (≈ 10.4 µM) | 4 | 0.004 (≈ 0.0104 µM) | 3.3 ×10⁴ /M/s | 12 | 0.4 | 4 (≈ 10.4 µM) | – |
| CO[C@@]1(NC(=O)C(C(=O)O)c2ccc(O)cc2)C(=O)N2C(C(=O)O)=C(CSc3nnnn3C)CO[C@@H]21 (stereo partly specified) [MOXALACTAM] | 0.031 (≈ 0.0596 µM) | > 512 | > 512 | 0.063 (≈ 0.121 µM) | 3.9 ×10⁷ /M/s | 71 | 2790 | 256 (≈ 492 µM) | – |
| CCN1CCN(C(=O)N[C@@H](C(=O)N[C@@H]2C(=O)N3[C@@H]2SC(C)(C)[C@@H]3C(=O)O)c2ccccc2)C(=O)C1=O [PIPERACILLIN] | 0.25 (≈ 0.483 µM) | 16 (≈ 30.9 µM) | 4 | 2 (≈ 3.86 µM) | – | – | – | 4 (≈ 7.73 µM) | – |
| CC1(C)S[C@@H]2[C@H](NC(=O)[C@H](C(=O)O)c3ccsc3)C(=O)N2[C@H]1C(=O)O [TICARCILLIN] | 2 (≈ 5.2 µM) | > 512 | 512 | 2 (≈ 5.2 µM) | – | – | – | > 512 | MIC (Escherichia coli [14]): 2 µg/mL; MIC (Citrobacter freundii [15]): 512 µg/mL; MIC (Escherichia coli [16]): 4 µg/mL; MIC (Escherichia coli [17]): 512 µg/mL; MIC (Escherichia coli [18]): > 512 µg/mL |
